Test [1] can be described thus: Cytotoxicity against human WS1 cells by resazurin reduction assay. The format is cell-based. In a few lines: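 WS1 human fibroblast line; resazurin reduction test, slightly modified from an earlier method. Etoposide served as positive control.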
In test [2] the test system is Staphylococcus aureus. Kind of test: Antibacterial activity against methicillin resistant Staphylococcus aureus clinical isolate 4 incubated for 7 to 14 days by microdilution resazurin assay.
In test [3] the test system is Staphylococcus aureus. Kind of test: Antibacterial activity against methicillin resistant Staphylococcus aureus clinical isolate 1 incubated […] by microdilution resazurin assay. Type of test: functional.
Test [4] has as its system Staphylococcus aureus. As to the kind of experiment: Antibacterial activity against methicillin resistant Staphylococcus aureus clinical isolate 2 incubated […] by microdilution resazurin assay. The format is functional.
Test [5] relates to Staphylococcus aureus. Kind of test: Antibacterial activity against methicillin resistant Staphylococcus aureus clinical isolate 8 incubated […] by microdilution resazurin assay. Type of test: functional.
The test system of test [6] is Staphylococcus aureus. As to the kind of experiment: Antibacterial activity against methicillin resistant Staphylococcus aureus clinical isolate 9 incubated […] by microdilution resazurin assay. The format is functional.
For test [7], the system named is Staphylococcus aureus. As to the kind of experiment: Antibacterial activity against methicillin resistant Staphylococcus aureus clinical isolate 6 incubated […] by microdilution resazurin assay. Type of test: functional.
Test [8] has as its system Staphylococcus aureus. As to the kind of experiment: Antibacterial activity against methicillin resistant Staphylococcus aureus clinical isolate 5 incubated […] by microdilution resazurin assay. Type of test: functional.
In test [9] the test system is Staphylococcus aureus. Kind of test: Antibacterial activity against methicillin resistant Staphylococcus aureus clinical isolate 7 incubated […] by microdilution resazurin assay. The format is functional.
For test [10], the system named is Staphylococcus aureus. Kind of test: Antibacterial activity against methicillin resistant Staphylococcus aureus clinical isolate 10 incubated […] by microdilution resazurin assay. The format is functional.
Test [11] has as its system Staphylococcus aureus. As to the kind of experiment: Antibacterial activity against methicillin resistant Staphylococcus aureus clinical isolate 3 incubated for 7 to 14 days by microdilution resazurin assay.
In test [12] the test system is Staphylococcus aureus. Kind of test: Antibacterial activity against Staphylococcus aureus ATCC 25923 incubated […] by microdilution resazurin assay. Type of test: functional.
Where [13] appears, read: Staphylococcus aureus, isolate 1, read-out: MIC.
Where [14] appears, read: Staphylococcus aureus, isolate 2, read-out: MIC.
The mark [15] stands for this setting: Staphylococcus aureus, isolate 8, read-out: MIC.
The mark [16] stands for this setting: Staphylococcus aureus, isolate 9, read-out: MIC.
[17] abbreviates: Staphylococcus aureus, isolate 6, read-out: MIC.
Setting [18] is: Staphylococcus aureus, isolate 5, read-out: MIC.
The mark [19] stands for this setting: Staphylococcus aureus, isolate 7, read-out: MIC.
The mark [20] stands for this setting: Staphylococcus aureus, isolate 10, read-out: MIC.
Where [21] appears, read: Staphylococcus aureus, ATCC 25923, read-out: MIC.

≈ marks a conversion by molar mass, not a printed value.

In [1], `O=C(CCc1ccccc1)c1c(O)c2c(c3c1OC(c1ccc(O)cc1)C(C/C=C/c1ccc(O)cc1)C3)OC(c1ccc(O)cc1)C(C/C=C/c1ccc(O)cc1)C2` (racemic; form 1) yielded a half-maximal inhibitory concentration (IC50) of 2.3 µM. Further, the MIC in the test on Staphylococcus aureus [2], with Staphylococcus aureus [3] (setting [13]), with Staphylococcus aureus [4] (setting [14]), in the test on Staphylococcus aureus [5] (setting [15]), with Staphylococcus aureus [6] (setting [16]) and in the test on Staphylococcus aureus [7] (setting [17]) was over 50 µM throughout. Moreover, the MIC in the test with Staphylococcus aureus [8] (setting [18]), in the test on Staphylococcus aureus [9] (setting [19]), with Staphylococcus aureus [10] (setting [20]) and against Staphylococcus aureus [11] was over 50 µM each time.

Regarding `O=C(CCc1ccccc1)c1c(O)c2c(c3c1OC(c1ccc(O)cc1)C(C/C=C/c1ccc(O)cc1)C3)OC(c1ccc(O)cc1)C(C/C=C/c1ccc(O)cc1)C2` (racemic; form 2), the IC50 in test [1] was over 10 µM. Also, the MIC in the test with Staphylococcus aureus [12] (setting [21]) was over 50 µM.

Turning to `O=C(CCc1ccccc1)c1c(O)cc(O)c2c1OC(c1ccc(O)cc1)CC2` (single isomer, unassigned; (+)), the MIC in the test with Staphylococcus aureus [3] is 13 µM (≈ 5.08 µg/mL); with Staphylococcus aureus [12] (setting [21]), 6 µM (≈ 2.34 µg/mL); in the test on Staphylococcus aureus [4] it was 13 µM (≈ 5.08 µg/mL); with Staphylococcus aureus [5], 13 µM (≈ 5.08 µg/mL); in the test with Staphylococcus aureus [7] it was 25 µM (≈ 9.76 µg/mL).

Consider `O=C(CCc1ccccc1)c1c(O)cc(O)c2c1OC(c1ccc(O)cc1)C(O)C2` (stereo in doubt; (+)-15), for which the MIC with Staphylococcus aureus [3], in the test with Staphylococcus aureus [12] (setting [21]), against Staphylococcus aureus [5], with Staphylococcus aureus [6] and against Staphylococcus aureus [7] was 25 µM (≈ 10.2 µg/mL) in each case.

On to `COc1ccc(CCC(=O)c2c(O)cc(O)c3c2OC(c2ccc(O)cc2)C(O)C3)cc1` (stereo in doubt; (+)-16), for which the MIC was over 50 µM against Staphylococcus aureus [3]; 25 µM (≈ 10.9 µg/mL) in the test on Staphylococcus aureus [12] (setting [21]); 50 µM (≈ 21.8 µg/mL) with Staphylococcus aureus [4]; 50 µM (≈ 21.8 µg/mL) with Staphylococcus aureus [5]; over 50 µM in the test on Staphylococcus aureus [8]; over 50 µM against Staphylococcus aureus [10].

In the case of `O=C(CCc1ccccc1)c1c(O)cc2c(c1O)CC(O)C(c1ccc(O)cc1)O2` (stereo in doubt; (+)-17), the MIC is 50 µM (≈ 20.3 µg/mL) in the test on Staphylococcus aureus [12] (setting [21]), 50 µM (≈ 20.3 µg/mL) with Staphylococcus aureus [5], 50 µM (≈ 20.3 µg/mL) with Staphylococcus aureus [9] and over 50 µM against Staphylococcus aureus [10].

In [1] (Homo sapiens, WS1), `O=C(CCc1ccccc1)c1c(O)cc(O)c2c1OC(c1ccc(O)cc1)CC2` (stereo in doubt; (-)-12) came in with an IC50 of over 10 µM. Also, the MIC against Staphylococcus aureus [3] was 6 µM (≈ 2.34 µg/mL); against Staphylococcus aureus [4] it was 6 µM (≈ 2.34 µg/mL); against Staphylococcus aureus [5], 6 µM (≈ 2.34 µg/mL); in the test on Staphylococcus aureus [6] (setting [16]), 13 µM (≈ 5.08 µg/mL); with Staphylococcus aureus [7] (setting [17]), 13 µM (≈ 5.08 µg/mL); with Staphylococcus aureus [8] (setting [18]), 6 µM (≈ 2.34 µg/mL). The results for the MIC with Staphylococcus aureus [9] (setting [19]), in the test with Staphylococcus aureus [10] (setting [20]) and in the test on Staphylococcus aureus [11] were 6 µM (≈ 2.34 µg/mL), 13 µM (≈ 5.08 µg/mL) and 6 µM (≈ 2.34 µg/mL), respectively.

In [1] (Homo sapiens, WS1), `O=C(CCc1ccccc1)c1c(O)cc(O)c2c1OC(c1ccc(O)cc1)C(O)C2` (stereo in doubt; (-)-15) came in with an IC50 of over 10 µM. Also, the MIC against Staphylococcus aureus [2] was 50 µM (≈ 20.3 µg/mL); with Staphylococcus aureus [3] (setting [13]), 50 µM (≈ 20.3 µg/mL); in the test with Staphylococcus aureus [4] (setting [14]) it was 25 µM (≈ 10.2 µg/mL); in the test on Staphylococcus aureus [5] (setting [15]) it was 50 µM (≈ 20.3 µg/mL); with Staphylococcus aureus [6] (setting [16]), 50 µM (≈ 20.3 µg/mL); in the test with Staphylococcus aureus [7] (setting [17]) it was 50 µM (≈ 20.3 µg/mL). The MIC with Staphylococcus aureus [8] (setting [18]) worked out at 25 µM (≈ 10.2 µg/mL); in the test with Staphylococcus aureus [9] (setting [19]), 25 µM (≈ 10.2 µg/mL); in the test on Staphylococcus aureus [10] (setting [20]) it was 25 µM (≈ 10.2 µg/mL); against Staphylococcus aureus [11] it was 50 µM (≈ 20.3 µg/mL).

In the case of `COc1ccc(CCC(=O)c2c(O)cc(O)c3c2OC(c2ccc(O)cc2)C(O)C3)cc1` (stereo in doubt; (-)-16), the IC50 in [1] (Homo sapiens, WS1) is over 10 µM. The minimal inhibitory concentration (MIC) in the test with Staphylococcus aureus [3] (setting [13]) is 50 µM (≈ 21.8 µg/mL); in the test with Staphylococcus aureus [4] (setting [14]), 25 µM (≈ 10.9 µg/mL); in the test with Staphylococcus aureus [5] (setting [15]) it was over 50 µM; with Staphylococcus aureus [6] (setting [16]), 50 µM (≈ 21.8 µg/mL); with Staphylococcus aureus [7] (setting [17]) it was 50 µM (≈ 21.8 µg/mL); in the test on Staphylococcus aureus [8], 13 µM (≈ 5.67 µg/mL). Further, the MIC in the test with Staphylococcus aureus [9] (setting [19]), in the test on Staphylococcus aureus [10] (setting [20]) and against Staphylococcus aureus [11] was 25 µM (≈ 10.9 µg/mL) throughout.

For GENTAMICIN, the MIC amounted to 0.05 µM in the test with Staphylococcus aureus [3]; 0.03 µM in the test with Staphylococcus aureus [12]; 0.04 µM with Staphylococcus aureus [4]; 0.09 µM in the test with Staphylococcus aureus [5]; 0.07 µM in the test with Staphylococcus aureus [6]; 0.05 µM in the test with Staphylococcus aureus [7]. Further, the MIC worked out at 0.08 µM in the test on Staphylococcus aureus [8], 0.07 µM with Staphylococcus aureus [9] and 0.07 µM against Staphylococcus aureus [10].

Values taken from ChEMBL document CHEMBL4425163, “Structure elucidation of anti-methicillin resistant Staphylococcus aureus (MRSA) flavonoids from balsam poplar buds” (Bioorg Med Chem, 2016).
